Measured values taken from PMC2859510 (The Journal of Biological Chemistry, 2010).
“Also recorded” adds a separate entry of the source. Each block holds one substance with its values, some of them ahead of it. Where no end group is shown, it is not given here.

Key:
GST-NEMO-(2–200) = GST-NEMO-(2–200) (UniProt Q9Y6K9); assay: AlphaScreen or HTRF
LPS-stimulated PBMC = assay: LPS-induced TNF-α and IL-6 production in PBMC; format: cell-based, human; conditions: pretreated 2 h, 10 ng/ml LPS 18 h, IKK-2 11-mer, Fig. 1A/data not shown
Procedure, shortened: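 PBMC were Ficoll-isolated from heparinized healthy-donor blood and kept in DMEM with 5% endotoxin-free FBS and pen/strep. They were plated at 2.5 × 10^5 cells/well and given rising peptide doses for 2 h. Then 10 ng/ml LPS or vehicle was added for 18 h, at 1% DMSO final. TNF-α and IL-6 were read by MSD, IC50 fitted, and viability checked by Alamar Blue. Data are % of LPS-stimulated cells, mean ± S.D.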

unstimulated PBMC = assay: Basal TNF-α and IL-6 production in PBMC; format: cell-based, human; conditions: pretreated 2 h, vehicle 18 h, IKK-2 11-mer
Procedure, shortened: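 Human PBMC from heparinized healthy-donor blood were isolated by Ficoll, plated at 2.5 × 10^5 cells/well in DMEM with 5% endotoxin-free FBS and penicillin/streptomycin. Cells were pretreated 2 h with increasing test compound concentrations, then given vehicle for 18 h (1% DMSO final). TNF-α and IL-6 were measured by MSD; cytotoxicity by Alamar Blue. Expressed as % of untreated cells; mean ± S.D., ≥3 determinations.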

IL-1β-stimulated RASF = assay: IL-1β-induced IL-6 production in RASF; format: cell-based, patients with rheumatoid arthritis; conditions: pretreated 2 h, 1 ng/ml IL-1β 18 h, 1% serum, IKK-2 11-mer
Procedure, shortened: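 Fibroblasts were grown in high-glucose DMEM with 15% defined bovine serum and 50 μg/ml gentamicin. They were seeded at 1.5 × 10^4 cells/well, attached overnight, then moved to DMEM with 1% serum. Cells got rising peptide doses for 2 h, then 1 ng/ml IL-1β for 18 h. Secreted IL-6 was read by MSD, IC50 fitted, and viability checked by Alamar Blue. Data are % of stimulated cells, mean ± S.D. of ≥3 determinations.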

unstimulated RASF = assay: Basal IL-6 production in RASF; format: cell-based, patients with rheumatoid arthritis; conditions: pretreated 2 h, vehicle 18 h, IKK-2 11-mer
Procedure, shortened: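 Commercial RASF were seeded at 1.5 × 10^4 cells/well in high-glucose DMEM with 15% defined bovine serum and 50 μg/ml gentamicin, attached overnight, then switched to DMEM with 1% serum. Cells were pretreated 2 h with increasing test compound concentrations, then given vehicle for 18 h. Secreted IL-6 was measured by MSD; cytotoxicity by Alamar Blue. Expressed as % of untreated cells; mean ± S.D., ≥3 determinations.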

[1] = tested on: bovine nasal cartilage explant cultures; format: cell-based; conditions: data not shown
IKK-2 (Ser^181); IκBα = format: cell-based, patients with rheumatoid arthritis; conditions: RASF, peptide 1 h before 1 ng/ml IL-1β 10 min; IKK-2 11-mer
Procedure, shortened: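 Rheumatoid arthritis synovial fibroblasts were exposed to peptide for 1 h, then to 1 ng/ml IL-1β for 10 min. The same lysates also served the kinase assay. Proteins were separated by SDS-PAGE and transferred to PVDF. Membranes were probed 2 h at 25 °C with anti-phospho-IKK-1(Ser180)/IKK-2(Ser181) or anti-IκBα, then with secondary Ab for 1 h. Bands were read by infrared imaging.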

IRAK-1, TAK-1, IκBα, p65 = assay: NF-κB signaling intermediates in IL-1β-stimulated RASF; format: cell-based, patients with rheumatoid arthritis; conditions: then 1 ng/ml IL-1β 10 min; for IRAK-1 fate (disappearance of band) / TAK-1 phosphorylation: 30 min
Procedure, shortened: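 Fibroblasts were given peptide for 30 min, then 1 ng/ml IL-1β for 10 min at 37 °C. Lysis used Tris pH 7.6 / NaCl / 0.5% NP-40 buffer with protease and phosphatase inhibitors, with protein measured by Bradford. Blots were run by SDS-PAGE and PVDF transfer, with primary Abs 2 h at 25 °C (anti-IRAK-1, anti-phospho-TAK-1, anti-p65) and secondary Ab 1 h. Tubulin served as loading control.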

[2] = biological target: GST-NEMO-(2–200) and IKK-2-FLAG (Homo sapiens, UniProt Q9Y6K9); assay: Alphascreen binding assay, recombinant NEMO and IKK-2; conditions: pH 7.4, read-out: inhibition of NEMO-IKK-2 interaction at 100 μM, Alphascreen
Procedure, shortened: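 GST-NEMO-(2–200) (2 nM) and C-terminal FLAG-tagged full-length IKK-2 (2 nM) were incubated 30 min at room temperature in buffer containing 50 mM HEPES pH 7.4, 0.01% BSA, 0.0005% Tween 20 and 1 mM DTT. Unlabeled competitor peptides were titrated in for 30 min. Glutathione donor and anti-FLAG acceptor beads were added, overnight at room temperature, then Alphascreen read. Mean ± S.E. of four independent experiments.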

NEMO-IKK-2 complex = assay: Immunoprecipitation of the IKK complex with anti-NEMO from RASF; format: cell-based, patients with rheumatoid arthritis; conditions: 150 μM WT or mutant peptide, 30 min, then 1 ng/ml IL-1β 10 min; IKK-2 11-mer
Procedure, shortened: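 Fibroblasts were given 150 μM WT or mutant peptide for 30 min, then 1 ng/ml IL-1β for 10 min at 37 °C. Cells were lysed in 20 mM Tris pH 7.6, 150 mM NaCl, 0.5% NP-40, PMSF, protease and phosphatase inhibitors. From 50 μg lysate, the complex was pulled down with anti-NEMO mAb for 1 h, then Protein A beads for 1 h. Precipitates and inputs were blotted under reducing SDS-PAGE and read by infrared imaging. Runs were repeated 2–4 times.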

NEMO-IKK-2 interactions = assay: In situ proximity ligation assay, NEMO-IKK-2 interactions in RASF; format: cell-based, patients with rheumatoid arthritis; conditions: data not shown
Procedure, shortened: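 RASF on culture slides (2.5 × 10^4 cells/well, DMEM 10% FBS, overnight 37 °C) were moved to serum-free DMEM with 1% DMSO or test compound for 30 min. Cells were fixed (4% paraformaldehyde), permeabilized (0.1% Triton X-100), and blocked. They were then incubated overnight at 4 °C with anti-NEMO plus anti-IKK-2 Abs, then with oligonucleotide-linked probes (1 h, 37 °C), followed by ligation and amplification. Counterstained with Hoechst and imaged at ×20; signals/cell averaged per image.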

NF-κB reporter gene [3] = conditions: proinflammatory stimuli (TNF-α); cited from earlier work
NF-κB reporter gene [4] = conditions: cited from earlier work
NEMO-(2-200) = NEMO-(2-200) (UniProt Q9Y6K9); assay: fluorescence polarisation
[5] = biological target: GST-NEMO-(2–200) and biotinylated IKK-1/2 chimeric 44-mer peptide (Homo sapiens, UniProt Q9Y6K9); assay: Time-resolved FRET binding assay
IKK complex = assay: Native PAGE / Western blot: release of IKK-2 from an IKK complex in RASF; format: cell-based, patients with rheumatoid arthritis; conditions: 30 min peptide, then IL-1β 10 min, IKK-2 11-mer

Chain of GST-NEMO-(2–200) (Q9Y6K9 2-200): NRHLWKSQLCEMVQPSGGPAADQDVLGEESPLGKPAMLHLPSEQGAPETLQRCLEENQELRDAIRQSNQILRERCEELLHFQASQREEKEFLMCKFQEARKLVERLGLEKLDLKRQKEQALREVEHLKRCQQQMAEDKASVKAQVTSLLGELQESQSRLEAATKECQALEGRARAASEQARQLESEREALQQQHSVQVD
Chain of NEMO-(2-200) (Q9Y6K9 2-200): as above
Chain of GST-NEMO-(2–200) and biotinylated IKK-1/2 chimeric 44-mer peptide (Q9Y6K9 2-200, change not shown): as the sequence (Q9Y6K9 2-200) above
Chain of GST-NEMO-(2–200) and IKK-2-FLAG (Q9Y6K9 2-200): as above

Substance: DRQIKIWFQNRRMKWKKTALDWSWLQTE [WT NBD peptides]
LPS-induced production of IL-6 (LPS-stimulated PBMC): completely blocked | basal cytokine production (TNF-α and IL-6), PBMC (unstimulated PBMC): neither WT nor mutant NBD peptides had an inhibitory effect; also recorded: slight increase in basal cytokine production | IL-1β-induced IL-6 production (IL-1β-stimulated RASF): completely blocked | basal IL-6 production, RASF (unstimulated RASF): neither WT nor mutant NBD peptides had an inhibitory effect; also recorded: slight increase in basal cytokine production | cytokine-induced release of glycosaminoglycans [1]: inhibited | IKK-2 phosphorylation at Ser^181 (IKK-2 (Ser^181); IκBα): inhibited | IκBα degradation (IKK-2 (Ser^181); IκBα): inhibited | IRAK-1 fate (disappearance of band) (IRAK-1, TAK-1, IκBα, p65): no effect | TAK-1 phosphorylation (IRAK-1, TAK-1, IκBα, p65): no effect | IκBα degradation (30 min pretreatment) (IRAK-1, TAK-1, IκBα, p65): inhibited IκBα degradation in a concentration-dependent manner | inhibition at 100 µM [2]: 40% | relative concentration of IKK-2 in the immunoprecipitated complex (NEMO-IKK-2 complex): no significant effect | NEMO-IKK-2 interactions (PLA), unstimulated (NEMO-IKK-2 interactions): inhibited NEMO-IKK-2 interactions in unstimulated cells | NF-κB reporter gene activity, stimulated (NF-κB reporter gene [3]): inhibited NF-κB reporter gene activity | NF-κB reporter gene activity, basal (NF-κB reporter gene [4]): did not inhibit basal reporter gene activity

Substance: TALDASALQTE [mutant NBD peptides]
basal cytokine production (TNF-α and IL-6), PBMC (unstimulated PBMC): neither WT nor mutant NBD peptides had an inhibitory effect | basal IL-6 production, RASF (unstimulated RASF): neither WT nor mutant NBD peptides had an inhibitory effect | cytokine-induced release of glycosaminoglycans [1]: WT but not mutant NBD peptides inhibited | IKK-2 phosphorylation at Ser^181 (IKK-2 (Ser^181); IκBα): WT but not mutant NBD peptides inhibited | IκBα degradation (IKK-2 (Ser^181); IκBα): WT but not mutant NBD peptides inhibited | IRAK-1 fate (disappearance of band) (IRAK-1, TAK-1, IκBα, p65): failed | TAK-1 phosphorylation (IRAK-1, TAK-1, IκBα, p65): failed | IκBα degradation (30 min pretreatment) (IRAK-1, TAK-1, IκBα, p65): failed to protect IκBα from degradation | release of IKK-2 from IKK complex, IL-1β-treated (IKK complex): WT but not mutant NBD peptides led to the appearance of an IKK-2 band distinct from the complex; also recorded: WT but not mutant NBD peptides resulted in the release of IKK-2

Other lines, results leading:

IC50 (GST-NEMO-(2–200)): > 100000 nM | percent inhibition at 100 μM (GST-NEMO-(2–200)): 40%
Substance: Antennapedia homeodomain-conjugated IKK-2 11-mer NBD peptide (WT)

IC50 (NEMO-(2-200)): > 1000 nM | IC50 (GST-NEMO-(2–200)): > 1000 nM
Substance: IKK-2 45-mer mutant (W739A and W741A) (peptide)

IC50 [5]: 1 to 7 nM
Substance: PAKKSEELVAEAHNLCTLLENAIQDTVREQDQSFTALDWSWLQTE [IKK-2 45-mer]
